Measured values reported in ChEMBL document CHEMBL4680257, “Discovery of novel NF-кB inhibitor based on scaffold hopping: 1,4,5,6,7,8-hexahydropyrido[4,3-d]pyrimidine” (Eur J Med Chem, 2020).
pIC50: −log10 of the molar value.

What was measured:
HepG2 = assay: Cytotoxicity against human HepG2 cells assessed as reduction in cell viability incubated for 24 hrs by MTT assay; assay type: functional, cell-based; conditions: HepG2, 24 h
Procedure, shortened: (§1)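 Cells kept at 37 °C in 5% CO₂. HepG2 grown in DMEM with 10% serum; HHL-5, LO2 and SMMC-7721 in 1640 medium with 10% serum. Seeded, grown 24 h, then exposed 24 h to 10, 5, 2.5, 1.25, 0.625 and 0.3125 µg/mL. MTT (5 mg/mL) added for 4 h at 37 °C; formazan dissolved in DMSO, OD read at 570 nm. IC50 averaged from three replicates.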

SMMC-7721 = assay: Cytotoxicity against human SMMC-7721 cells assessed as reduction in cell viability incubated for 24 hrs by MTT assay; assay type: functional, cell-based; conditions: SMMC-7721, 24 h; procedure, shortened: as §1
[1] = Cytotoxicity against human HHL-5 cells assessed as reduction in cell viability incubated for 24 hrs by MTT assay; assay type: cell-based; conditions: HHL-5, 24 h; procedure, shortened: as §1
L02 = assay: Cytotoxicity against human L02 cells assessed as reduction in cell viability incubated for 24 hrs by MTT assay; assay type: cell-based; conditions: L02, 24 h; procedure, shortened: as §1
RAW264.7 [2] = assay: Cytotoxicity against mouse RAW264.7 cells assessed as reduction in cell viability at 5 uM incubated for 24 hrs by MTT assay; assay type: cell-based; conditions: raw264.7, 24 h
RAW264.7 [3] = assay: Antiinflammatory activity against mouse RAW264.7 cells assessed as LPS-induced TNF-alpha at 5 uM pretreated for 2 hrs followed by LPS stimulation and measured after 22 hrs by ELISA (reference value: 0 %); assay type: functional; conditions: time 24 hrs
RAW264.7 [4] = assay: Antiinflammatory activity against mouse RAW264.7 cells assessed as LPS-induced IL-6 at 5 uM pretreated for 2 hrs followed by LPS stimulation and measured after 22 hrs by ELISA relative to control (reference value: 0 %); assay type: functional; conditions: time 24 hrs

| SMILES | pIC50 (HepG2) | pIC50 (SMMC-7721) | pIC50 [1] | pIC50 (L02) | Activity (RAW264.7 [2]) | inhibition at 5 µM (RAW264.7 [3]) [%] | inhibition at 5 µM (RAW264.7 [4]) [%] |
| --- | --- | --- | --- | --- | --- | --- | --- |
| O=C1/C(=C/c2ccccc2F)CN(S(=O)(=O)c2ccc([N+](=O)[O-])cc2)C/C1=C\c1ccccc1F | 4.78 | 5.21 | 5.18 | 4.81 | Non-Toxic | – | – |
| CC(=O)Nc1ccc(S(=O)(=O)N2C/C(=C\c3ccccc3F)C(=O)/C(=C/c3ccccc3F)C2)cc1 | 5.28 | – | 4.87 | – | Non-Toxic | – | – |
| CC(=O)Nc1ccc(S(=O)(=O)N2CC3=C(NC(N)=NC3c3ccccc3F)/C(=C/c3ccccc3F)C2)cc1.Cl (stereo not given) | 4.93 | 5.07 | 4.66 | 4.95 | Non-Toxic | 67.6 | 61.6 |
| Cl.NC1=NC(c2cccc(F)c2)C2=C(N1)/C(=C/c1cccc(F)c1)CN(S(=O)(=O)c1ccc(F)cc1)C2 (stereo not given) | 4.91 | 5.32 | 4.89 | 4.73 | Non-Toxic | 71.6 | 74.9 |
| N#Cc1ccc(S(=O)(=O)N2C/C(=C\c3ccc(F)cc3)C(=O)/C(=C/c3ccc(F)cc3)C2)cc1 | 5.01 | 4.82 | 4.84 | 4.83 | Non-Toxic | – | – |
| N#Cc1ccc(S(=O)(=O)N2C/C(=C\c3ccccc3F)C(=O)/C(=C/c3ccccc3F)C2)cc1 | 4.78 | 4.84 | 4.87 | 4.96 | Non-Toxic | – | – |
| O=C1/C(=C/c2cccc(F)c2)CN(S(=O)(=O)c2ccc(Cl)cc2)C/C1=C\c1cccc(F)c1 | 4.88 | 5.11 | 4.97 | 4.80 | Non-Toxic | – | – |
| O=C1/C(=C/c2cccc(F)c2)CN(S(=O)(=O)c2ccc(Br)cc2)C/C1=C\c1cccc(F)c1 | 5.11 | 4.93 | 4.78 | 4.80 | Non-Toxic | – | – |
| O=C1/C(=C/c2ccccc2F)CN(S(=O)(=O)c2ccccc2)C/C1=C\c1ccccc1F | 4.80 | 5.24 | 4.57 | 4.75 | Non-Toxic | – | – |
| Cc1ccc(S(=O)(=O)N2C/C(=C\c3ccccc3F)C(=O)/C(=C/c3ccccc3F)C2)cc1 | 4.85 | 5.39 | 5.10 | 4.78 | Non-Toxic | – | – |
| O=C1/C(=C/c2cccc(F)c2)CN(S(=O)(=O)c2ccc(C(F)(F)F)cc2)C/C1=C\c1cccc(F)c1 | 5.62 | 5.38 | 4.87 | 4.74 | Non-Toxic | – | – |
| O=C1/C(=C/c2ccc(F)cc2)CN(S(=O)(=O)c2ccc(F)cc2)C/C1=C\c1ccc(F)cc1 | 5.09 | 4.83 | 4.93 | 4.83 | Non-Toxic | – | – |
| Cc1ccc(S(=O)(=O)N2C/C(=C\c3cccc(F)c3)C(=O)/C(=C/c3cccc(F)c3)C2)cc1 | 5.46 | 4.74 | 4.95 | 4.80 | Non-Toxic | – | – |
| O=C1/C(=C/c2ccc(F)cc2)CN(S(=O)(=O)c2ccc([N+](=O)[O-])cc2)C/C1=C\c1ccc(F)cc1 | 5.27 | 5.30 | 5.11 | 4.79 | Non-Toxic | – | – |
| O=C1/C(=C/c2ccc(F)cc2)CN(S(=O)(=O)c2ccc(Br)cc2)C/C1=C\c1ccc(F)cc1 | 5.10 | 4.94 | 4.77 | 4.79 | Non-Toxic | – | – |
| O=C1/C(=C/c2cccc(F)c2)CN(S(=O)(=O)c2ccc(F)cc2)C/C1=C\c1cccc(F)c1 | 5.30 | 4.87 | 4.81 | 4.66 | Non-Toxic | – | – |
| COc1cccc2c1C(=O)c1c(O)c3c(c(O)c1C2=O)C[C@@](O)(C(=O)CO)C[C@@H]3O[C@H]1C[C@H](N)[C@H](O)[C@H](C)O1 [DOXORUBICIN] | 6.00 | – | 4.91 | 4.86 | – | – | – |
| CC(=O)Nc1ccc(S(=O)(=O)N2C/C(=C\c3cccc(F)c3)C(=O)/C(=C/c3cccc(F)c3)C2)cc1 | 4.95 | 4.99 | 4.77 | 4.76 | Non-Toxic | – | – |
| O=C1/C(=C/c2ccccc2F)CN(S(=O)(=O)c2ccc(Cl)cc2)C/C1=C\c1ccccc1F | 4.96 | 5.35 | 5.02 | 4.85 | Non-Toxic | – | – |
